Source: paper PMC5386783 (Nature medicine, 2016)
Values joined by “and” are separate entries in the source; they are usually repeats but may differ in a detail not shown here. Equal values may be shown once.

Assays:
activated caspases = details: cited from earlier work
[1] = tested on: ZIKV-induced caspase-3 activity; experiment: Caspase-3/7 activity assay in ZIKV-infected SNB-19 cells; format: cell-based; details: Homo sapiens, SNB-19, read-out: IC50, caspase activity
How it was run: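 SNB-19 cells (250/well, PDL-coated 1536-well) were grown 16 h at 37 °C/5% CO2, given pin-transferred test compound for 30 min, then ZIKV at 2 FFU/cell for 6 h. Caspase-Glo 3/7 reagent was added for 30 min at room temperature and luminescence read. Uninfected cells were 0% and infected cells 100%. Confirmation used 11-point 1:3 dilutions, n = 3, and IC50 came from curve fits.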

SNB-19 cells = experiment: ATP content cell viability assay in ZIKV-infected SNB-19 cells; format: cell-based; details: Homo sapiens, SNB-19, read-out: IC50, cell viability
[2] = oral delivery, BID, × 4 days; cited from earlier work
[3] = cited from earlier work
forebrain-specific hNPCs = format: cell-based, human
How it was run: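 Forebrain hNPCs were derived from iPSCs via embryoid bodies, rosettes and neurospheres. Monolayers were exposed to ZIKV FSS-13025 (MOI 0.04–0.08) ± test compound and immunostained 72 h later for ZIKV envelope, cleaved caspase-3 and DAPI; %Cas3+/DAPI cells, mean ± s.e.m., n = 3 cultures, one-way ANOVA. C1–2 iPSC forebrain organoids: exposed on day 18 for 24 h, fresh medium 9 more days, then fixed and immunostained.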

[4] = ref WHO http://apps.who.int/medicinedocs/en/d/Jh2922e/3.1.3.html; cited from earlier work
ZIKV [5] = experiment: Time-of-addition experiment in SNB-19 cells; format: cell-based, Zika virus; details: PRVABC59, MOI = 1, 10 μg/ml anti-AXL antibody, 2 μM Niclosamide, 92 μM PHA-690509
How it was run: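 SNB-19 cells received test compound or 10 μg/ml anti-AXL antibody either 1 h before or 4 h after PRVABC59 infection (MOI 1). NS1 was detected by western blot, and NS1/GAPDH band intensities were normalised to DMSO. n = 3 cultures; one-way ANOVA versus DMSO.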

ZIKV [6] = experiment: ZIKV NS1 expression; format: cell-based, Zika virus; details: SNB-19 cells; three strains; dose-dependent
How it was run: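 SNB-19 cells were treated with titrated test compound 1 h before FSS-13025, PRVABC59 or MR766 (MOI 1) and harvested at 24 h for NS1 western blot. NS1/GAPDH bands were normalised to DMSO. Secreted NS1 in the medium after 24 h was measured by NS1 ELISA kit. n = 3 cultures; one-way ANOVA versus DMSO or the 0 μM group.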

ZIKV [7] = experiment: ZIKV production from SNB-19 cells, focus-forming unit assay on Vero cells; format: cell-based, Zika virus; details: for concentrations suppressing production of infectious ZIKV particles: PRVABC59, MOI = 0.5, 24 hours post infection
ZIKV [8] = experiment: ZIKV infection and production in hNPCs and astrocytes; format: cell-based, Zika virus; details: PRVABC59
How it was run: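 Astrocytes were treated with test compound 1 h before PRVABC59 (MOI 0.5), fixed 24 h post-infection, and immunostained for ZIKV envelope protein with DAPI. Stained cells were counted. Virus released into culture supernatant was titrated as focus-forming units on Vero cells.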

astrocytes = experiment: Astrocyte viability, compound toxicity; format: cell-based; details: at levels lower than 3 μM
How it was run: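 Cells were seeded in 96-well plates and, one day later, treated with test compound for 24–48 h without virus. Viability was then read with a CellTiter-Glo luminescent ATP substrate.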

ZIKV [9] = experiment: Intracellular ZIKV RNA levels; format: cell-based, Zika virus; details: read-out: IC50, intracellular ZIKV RNA levels
How it was run: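 SNB-19 cells, astrocytes or hNPCs (~3×10^5/well, 12-well) were treated with test compound 1 h before ZIKV (MOI 0.5–1) and harvested 24–48 h post-infection. Total RNA (500–1000 ng) was reverse-transcribed with random hexamers. SYBR qPCR used ZIKV NS1 primers, with GAPDH as the endogenous control. Fold change was calculated by ΔΔCT, normalised to control cells.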

hNPC [10] = experiment: hNPC proliferation after ZIKV infection with compound treatment; format: cell-based, human; details: ZIKV-infected hNPCs
ZIKV [11] = experiment: ZIKV production from iPSC-derived human astrocytes, FFU assay; format: cell-based, Zika virus; details: read-out: IC50, ZIKV production upon infection of human astrocytes; PRVABC59
hNPC [12] = experiment: hNPC proliferation in brain organoids, compound alone without ZIKV; format: cell-based, human; details: PHA-690509 1 μM, Seliciclib 5 μM

## C[C@H](NC(=O)C(=O)Nc1ccccc1C(C)(C)C)C(=O)N[C@@H](CC(=O)O)C(=O)COc1c(F)c(F)cc(F)c1F [Emricasan]
Activated caspases
  activity against activated caspases in vitro: sub-to nano-molar activity
[1]
  IC50: 130 to 900 nM
SNB-19 cells
  IC50: 130 to 900 nM
[2]
  maximum concentration in human blood: 2.36 μg/ml and 4.15 μM
  overall concentration in human blood: 1.90 μg/ml and 3.35 μM
[3]
  tolerability in human trials: well tolerated in human trials without significant adverse events
forebrain-specific hNPCs; 2D and 3D cultures
  suppression of ZIKV replication (ZIKV antigen): does not suppress ZIKV replication
forebrain-specific hNPCs; infected by FSS13025, monolayer and 3D organoid cultures
  number of active (cleaved) caspase-3-expressing forebrain-specific hNPCs: reduced

## O=C(Nc1ccc([N+](=O)[O-])cc1Cl)c1cc(Cl)ccc1O [Niclosamide]
[4]
  mutagenic, teratogenic or embryotoxic potential: not been shown to be mutagenic, teratogenic or embryotoxic
ZIKV [5]
  inhibition of ZIKV infection by time of addition: effectively inhibited ZIKV infection when added either 1 hour before or 4 hours after virus inoculation
ZIKV [6]
  inhibition of ZIKV as measured by NS1 expression: inhibited all three strains of ZIKV
ZIKV [7]
  concentrations suppressing production of infectious ZIKV particles: sub-micromolar concentrations
ZIKV [8]
  ZIKV infection and production in hNPCs and astrocytes: inhibited ZIKV infection and production
astrocytes
  toxicity, astrocyte viability: minimal toxicity
ZIKV [9]; Zika virus
  IC50: 370 nM

## CC(C)c1nn(-c2c(Cl)cccc2Cl)c2nc(Cc3ccc(OCCO)cc3)[nH]c(=O)c12 [RGB-286147]
ZIKV [7]; read-out: IC50, ZIKV production
  IC50: 27 nM

## CC(=O)Nc1ccc([C@H](C)C(=O)Nc2ncc(C(C)C)s2)cc1 [PHA-690509]
hNPC [10]
  rescue of ZIKV-induced reduction in hNPC proliferation: partially rescued
ZIKV [5]
  inhibition of ZIKV infection by time of addition: effectively inhibited ZIKV infection when added either 1 hour before or 4 hours after virus inoculation
ZIKV [6]
  inhibition of ZIKV as measured by NS1 expression: inhibited all three strains of ZIKV
ZIKV [7]
  concentrations suppressing production of infectious ZIKV particles: sub-micromolar concentrations
ZIKV [8]
  ZIKV infection and production in hNPCs and astrocytes: inhibited ZIKV infection and production
astrocytes
  toxicity, astrocyte viability: minimal toxicity
ZIKV [11]
  IC50: ~200 nM
ZIKV [9]
  IC50: 1720 nM

## CC[C@H](CO)Nc1nc(NCc2ccccc2)c2ncn(C(C)C)c2n1 [Seliciclib]
hNPC [10]
  rescue of ZIKV-induced reduction in hNPC proliferation: partially rescued
hNPC [12]
  effect of treatment alone on hNPC proliferation in brain organoids: minimal effect
